Laboratory results reported in article PMC10239344 (ChemMedChem, 2023).
Where two headings read alike, the source gives them in different places.

How the values were obtained:
[1] = target: T1, K. pneumoniae LpxH (KpLpxH) (Klebsiella pneumoniae subsp. pneumoniae, UniProt A6T5R0); conditions: cited from earlier work; for Percentage Activity of KpLpxH (vi/v0) / Percentage Inhibition of KpLpxH: 0.1 μM inhibitor, previously reported
T1 sequence (A6T5R0 1-240): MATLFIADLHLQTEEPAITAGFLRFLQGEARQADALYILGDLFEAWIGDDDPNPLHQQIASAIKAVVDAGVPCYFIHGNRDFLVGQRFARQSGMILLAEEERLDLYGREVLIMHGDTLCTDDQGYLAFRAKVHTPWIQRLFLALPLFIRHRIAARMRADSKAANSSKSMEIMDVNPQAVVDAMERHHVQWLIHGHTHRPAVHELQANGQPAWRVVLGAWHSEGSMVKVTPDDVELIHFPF

[2] = target: T1, K. pneumoniae LpxH (KpLpxH); test: LpxE-coupled malachite green LpxH activity assay; format: biochemical
Method in brief: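 Enzyme/inhibitor and substrate mixes were preincubated 10 min at 37 °C, then combined (final 100 μM UDP-DAGn, 10 ng/mL enzyme). Aliquots were EDTA-quenched, then A. aeolicus LpxE 5 μg/mL was added for 30 min at 37 °C. Formic acid stop; malachite green A620. Triplicates; activity normalized to DMSO control; IC50 fit converted to competitive KI.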

SMILES: CC(=O)N1CCc2cc(S(=O)(=O)N3CCN(c4cccc(C(F)(F)F)c4)CC3)ccc21 [Compound 1]
- Percentage Activity of KpLpxH (vi/v0) [1]: 78^[16] %
- Percentage Inhibition of KpLpxH [1]: 22^[16] %

SMILES: CC(=O)N1CCc2cc(S(=O)(=O)N3CCN(c4cc(Cl)cc(C(F)(F)F)c4)CC3)ccc21 [Compound 2]
- Percentage Activity of KpLpxH (vi/v0) [1]: 21%
- Percentage Inhibition of KpLpxH [1]: 79^[16] %
- Percentage Activity of KpLpxH (vi/v0) ([1]; listed as 2 (JH-LPH-33)): 21^[16] %
- IC50 ([1]; read-out: IC50 of KpLpxH inhibition, reported value): 26 nM
- Ki ([1]; read-out: KI for KpLpxH, reported value): 10 nM

SMILES: O=C(CCCCCNC(=O)Nc1ccc(S(=O)(=O)N2CCN(c3cc(Cl)cc(C(F)(F)F)c3)CC2)cc1)NO [Compound 13]
- Percentage Inhibition of KpLpxH ([2]; 0.1 μM inhibitor): 97%
- Ki ([2]; read-out: KI for KpLpxH, from IC50, competitive binding mode, KM 68.1 μM): 3.1 nM
